The test system of one experiment is P388. In words: Cytotoxicity against mouse P388 cells. The format is functional, cell-based. In a few lines:
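P388 mouse leukemia cells; cytotoxicity reported as IC50 in μg/ml.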

The target of experiment [1] is Human immunodeficiency virus type 1 reverse transcriptase (Human immunodeficiency virus 1) (UniProt Q72547). Briefly: Inhibition of HIV1 reverse transcriptase.
A further experiment has as its system Candida albicans. Briefly: Antimicrobial activity against Candida albicans. The format is functional.

6 molecules from ChEMBL document CHEMBL1158936, “New avarone and avarol derivatives from the marine sponge Dysidea cinerea” (J Nat Prod, 1991) can be followed below.

Molecules are shown by their SMILES. ≈ marks a conversion by molar mass, not a printed value. Calls of active or inactive are those of the source. The rule behind the calls is not given here.

As a reminder, the IC50 is the concentration that gives 50% inhibition. By MIC is commonly meant the lowest concentration found to suppress growth. Read a high MIC as a need for much substance. As for `CC1=CCC[C@H]2[C@](C)(CC3=CC(=O)C=C(O)C3=O)[C@@H](C)CC[C@]12C`, the IC50 in the experiment with P388 came to 0.6 µg/mL (≈ 1.83 µM). The result in experiment [1] was Active. Besides, the minimal inhibitory concentration (MIC) against Candida albicans worked out at 12.5 µg/mL (≈ 38.1 µM).
Take `COC1=CC(=O)C(C[C@]2(C)[C@@H](C)CC[C@]3(C)C(C)=CCC[C@@H]23)=C(O)C1=O`: the IC50 in the experiment on P388 was above 20 µg/mL. Also, in experiment [1], the outcome was Active.
`CC(=O)OC1=C(C[C@]2(C)[C@@H](C)CC[C@]3(C)C(C)=CCC[C@@H]23)C(=O)C=CC1=O` displayed an IC50 in the experiment with P388 of 10 µg/mL (≈ 27 µM). The result in experiment [1] was inactive.
In turn, `CC(=O)Oc1c(O)ccc(O)c1C[C@]1(C)[C@@H](C)CC[C@]2(C)C(C)=CCC[C@@H]12` gave a 50% inhibitory concentration (IC50) in the experiment on P388 below 0.6 µg/mL. In experiment [1], the outcome was inactive. In addition, the MIC against Candida albicans worked out at 12.5 µg/mL (≈ 33.6 µM).
In the experiment on P388, `CC1=CCC[C@H]2[C@](C)(CC3=C(O)C(=O)C=C(O)C3=O)[C@@H](C)CC[C@]12C` showed a concentration for half-maximal inhibition (IC50) of 1.2 µg/mL (≈ 3.48 µM). Besides, in experiment [1], the result was Active. The molecule also gave an MIC against Candida albicans of 50 µg/mL (≈ 145 µM).
As for `CC1=CCC[C@H]2[C@](C)(Cc3c(O)ccc(O)c3O)[C@@H](C)CC[C@]12C`, in experiment [1], the result was inactive.
